Results: paper PMC11375721 (ACS Omega, 2024)
Each block holds one substance with its values, some of them ahead of it.

How the values were obtained:
A549-PDL1 cells = assay: Cellular uptake and internalization; assay type: cell-based
Summary of the method: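 A549 cells stably transfected with PD-L1 by lentiviral infection, grown in RPMI-1640 with 15% FBS at 37 °C, 5% CO2. Cells were incubated with in vitro ligated [18F]Tz-TCO-antibody for 30, 60, 120 and 180 min at 37 °C, then washed twice in ice-cold PBS. Surface activity was stripped with glycine HCl (1 mol/L, pH 2.2) for 10 min at 37 °C. The lysate gave the internalized fraction; washes plus lysate gave total uptake, γ-counted. Three experiments, each in triplicate.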

PD-L1 = PD-L1 (Homo sapiens, UniProt Q9NZQ7); assay: Saturation binding on A549-PDL1 cells; settings: 37 °C, 1 h
Chain of PD-L1 (Q9NZQ7 19-290): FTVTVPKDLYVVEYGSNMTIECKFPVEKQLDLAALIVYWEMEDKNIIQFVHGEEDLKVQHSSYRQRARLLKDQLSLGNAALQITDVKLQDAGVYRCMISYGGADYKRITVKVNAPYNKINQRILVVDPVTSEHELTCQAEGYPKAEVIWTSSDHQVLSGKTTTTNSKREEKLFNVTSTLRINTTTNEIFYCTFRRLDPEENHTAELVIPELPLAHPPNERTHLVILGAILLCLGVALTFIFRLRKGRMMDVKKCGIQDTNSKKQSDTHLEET
Summary of the method: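 Antibody-TCO was ligated with [18F]Tz in PBS (pH 7) at room temperature, and the purified conjugate was added at 0.08–10 nM to A549-PDL1 cells (2 × 10^5/well) for 1 h at 37 °C. Nonspecific binding used 100-fold excess unlabeled antibody added 1 h beforehand. Cell-bound activity was γ-counted. Each condition was run in triplicate, and Kd came from one-site specific-binding nonlinear regression.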

A549-PDL1 xenografts [1] = assay: In vivo pretargeting biodistribution; parameters: species or system mice; settings: 1 h after [^18F]PEG12-Tz, n = 3
Summary of the method: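 Male BALB/c nude mice (4–6 weeks, 13–18 g) received 5 × 10^6 A549-PDL1 and A549 cells in PBS subcutaneously behind the right armpit and were used once tumors reached 5–10 mm. Durvalumab-TCO or atezolizumab-TCO (300 μg in 150 μL PBS) was given i.v. by tail vein. After 24, 48 or 72 h, [18F]PEG12-Tz (1.85 MBq) was given i.v. Mice were killed 1 h later, and organs were weighed, γ-counted and expressed as %ID/g; n = 3. Controls: radioligand alone; blocking by co-injection of 50-fold molar excess atezolizumab plus 50 μg unlabeled tetrazine.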

A549-PDL1 xenografts [2] = assay: Pretargeted micro-PET/CT imaging; assay type: in vivo, mice; settings: for A549-PDL1 tumor uptake (PET): 1 h postinjection of [^18F]PEG12-Tz
[3] = Estimated human dosimetry
Summary of the method: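 Male nude mice bearing A549-PDL1 xenografts were imaged by micro-PET/CT under 2–3% isoflurane on a heating pad, with OSEM reconstruction and %ID/g quantification. Pretargeted arm: atezolizumab-TCO 300 μg i.v., then 48 h later the 18F-tetrazine (3.7 MBq) i.v. Direct arm: [18F]Tz-TCO-atezolizumab 7.4 MBq/mouse i.v., imaged at 1, 2, 4, 6 and 8 h. Mouse data were extrapolated to human organ doses.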

- Kd (PD-L1): 1.38 nM
Substance: [^18F]Tz-TCO-atezolizumab: in vitro ligation product of [^18F]Tz with atezolizumab-TCO, directly labeled radioimmunoconjugate
- cellular uptake (A549-PDL1 cells; 30 min): 3.76 % ID/10^6 cells
- cellular uptake (A549-PDL1 cells; 180 min): 9.85 % ID/10^6 cells
- internalization rate (A549-PDL1 cells; 180 min): 98.1%

- Kd (PD-L1): 2.39 nM
Substance: [^18F]Tz-TCO-durvalumab: in vitro ligation product of [^18F]Tz with durvalumab-TCO
- cellular uptake (A549-PDL1 cells; 30 min): 5.13 % ID/10^6 cells
- cellular uptake (A549-PDL1 cells; 180 min): 8.40 % ID/10^6 cells
- internalization rate (A549-PDL1 cells; 180 min): 73.2%

Substance: atezolizumab pretargeted: pretargeting pair: atezolizumab-TCO injected first, [^18F]PEG12-Tz 24-72 h later, ligated in vivo
- A549-PDL1 tumor uptake (A549-PDL1 xenografts [1]; 24 h after antibody-TCO 300 μg): 1.16 ± 0.06 % ID/g
- blood uptake (A549-PDL1 xenografts [1]; 24 h after antibody-TCO 300 μg): 1.72 ± 0.09 % ID/g
- bone uptake (A549-PDL1 xenografts [1]; 24 h after antibody-TCO 300 μg): 0.38 ± 0.07 % ID/g
- brain uptake (A549-PDL1 xenografts [1]; 24 h after antibody-TCO 300 μg): 0.06 ± 0.01 % ID/g
- gall bladder uptake (A549-PDL1 xenografts [1]; 24 h after antibody-TCO 300 μg): 0.94 ± 0.11 % ID/g
- heart uptake (A549-PDL1 xenografts [1]; 24 h after antibody-TCO 300 μg): 0.93 ± 0.05 % ID/g
- intestine uptake (A549-PDL1 xenografts [1]; 24 h after antibody-TCO 300 μg): 0.51 ± 0.12 % ID/g
- kidney uptake (A549-PDL1 xenografts [1]; 24 h after antibody-TCO 300 μg): 2.04 ± 0.09 % ID/g
- liver uptake (A549-PDL1 xenografts [1]; 24 h after antibody-TCO 300 μg): 0.87 ± 0.08 % ID/g
- lung uptake (A549-PDL1 xenografts [1]; 24 h after antibody-TCO 300 μg): 1.78 ± 0.34 % ID/g
- muscle uptake (A549-PDL1 xenografts [1]; 24 h after antibody-TCO 300 μg): 0.26 ± 0.04 % ID/g
- spleen uptake (A549-PDL1 xenografts [1]; 24 h after antibody-TCO 300 μg): 0.71 ± 0.04 % ID/g
- stomach uptake (A549-PDL1 xenografts [1]; 24 h after antibody-TCO 300 μg): 0.40 ± 0.16 % ID/g
- A549-PDL1 tumor uptake (A549-PDL1 xenografts [1]; 48 h after antibody-TCO 300 μg): 1.65 ± 0.29 % ID/g
- blood uptake (A549-PDL1 xenografts [1]; 48 h after antibody-TCO 300 μg): 1.86 ± 0.15 % ID/g
- bone uptake (A549-PDL1 xenografts [1]; 48 h after antibody-TCO 300 μg): 0.28 ± 0.02 % ID/g
- brain uptake (A549-PDL1 xenografts [1]; 48 h after antibody-TCO 300 μg): 0.05 ± 0.01 % ID/g
- gall bladder uptake (A549-PDL1 xenografts [1]; 48 h after antibody-TCO 300 μg): 0.94 ± 0.24 % ID/g
- heart uptake (A549-PDL1 xenografts [1]; 48 h after antibody-TCO 300 μg): 1.02 ± 0.14 % ID/g
- intestine uptake (A549-PDL1 xenografts [1]; 48 h after antibody-TCO 300 μg): 0.62 ± 0.22 % ID/g
- kidney uptake (A549-PDL1 xenografts [1]; 48 h after antibody-TCO 300 μg): 2.82 ± 0.52 % ID/g
- liver uptake (A549-PDL1 xenografts [1]; 48 h after antibody-TCO 300 μg): 0.96 ± 0.18 % ID/g
- lung uptake (A549-PDL1 xenografts [1]; 48 h after antibody-TCO 300 μg): 1.65 ± 0.11 % ID/g
- muscle uptake (A549-PDL1 xenografts [1]; 48 h after antibody-TCO 300 μg): 0.31 ± 0.08 % ID/g
- spleen uptake (A549-PDL1 xenografts [1]; 48 h after antibody-TCO 300 μg): 0.71 ± 0.12 % ID/g
- stomach uptake (A549-PDL1 xenografts [1]; 48 h after antibody-TCO 300 μg): 0.37 ± 0.06 % ID/g
- A549-PDL1 tumor uptake (A549-PDL1 xenografts [1]; 72 h after antibody-TCO 300 μg): 0.90 ± 0.23 % ID/g
- blood uptake (A549-PDL1 xenografts [1]; 72 h after antibody-TCO 300 μg): 1.48 ± 0.50 % ID/g
- bone uptake (A549-PDL1 xenografts [1]; 72 h after antibody-TCO 300 μg): 0.38 ± 0.03 % ID/g
- brain uptake (A549-PDL1 xenografts [1]; 72 h after antibody-TCO 300 μg): 0.05 ± 0.01 % ID/g
- gall bladder uptake (A549-PDL1 xenografts [1]; 72 h after antibody-TCO 300 μg): 0.63 ± 0.21 % ID/g
- heart uptake (A549-PDL1 xenografts [1]; 72 h after antibody-TCO 300 μg): 0.74 ± 0.28 % ID/g
- intestine uptake (A549-PDL1 xenografts [1]; 72 h after antibody-TCO 300 μg): 0.55 ± 0.15 % ID/g
- kidney uptake (A549-PDL1 xenografts [1]; 72 h after antibody-TCO 300 μg): 2.22 ± 0.37 % ID/g
- liver uptake (A549-PDL1 xenografts [1]; 72 h after antibody-TCO 300 μg): 0.71 ± 0.16 % ID/g
- lung uptake (A549-PDL1 xenografts [1]; 72 h after antibody-TCO 300 μg): 0.92 ± 0.06 % ID/g
- muscle uptake (A549-PDL1 xenografts [1]; 72 h after antibody-TCO 300 μg): 0.29 ± 0.06 % ID/g
- spleen uptake (A549-PDL1 xenografts [1]; 72 h after antibody-TCO 300 μg): 0.81 ± 0.13 % ID/g
- stomach uptake (A549-PDL1 xenografts [1]; 72 h after antibody-TCO 300 μg): 0.32 ± 0.11 % ID/g
- A549-PDL1 tumor uptake (PET) (A549-PDL1 xenografts [2]; 24 h interval): 0.79 ± 0.06 % ID/g
- A549-PDL1 tumor uptake (PET) (A549-PDL1 xenografts [2]; 48 h interval): 0.94 ± 0.16 % ID/g
- A549-PDL1 tumor uptake (PET) (A549-PDL1 xenografts [2]; 72 h interval): 0.41 ± 0.04 % ID/g
- accumulation in A549-PDL1 tumors under blocking (A549-PDL1 xenografts [2]; co-injection of unmodified anti-PD-L1 antibody or unlabeled tetrazine): could be blocked
- lowering of total effective dose versus [^18F]Tz-TCO-atezolizumab ([3]; estimated human): over 7.5 fold
- effective internal radiation dose ([3]; for men, as printed in main text): 1.15 × 10^–3 μSv/MBq
